Activity calls are given as the source filed them. The calls are words filed in the database; no cut-off is given here.
Key:
[1] = test system: Yersinia pseudotuberculosis; experiment: Effect on T3S in Yersinia pseudotuberculosis 3 pIB29 assessed as inhibition of light emission at 10 uM by luciferase reporter gene assay
Outline: (§1)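 YPIII pIB29 (yopE-luxAB) reporter strain grown overnight at ambient temperature in BHI with 5 mM EGTA and 20 mM MgCl2 to deplete calcium. Culture adjusted to OD600 0.15-0.25 and added to compounds in DMSO (final ≤1%). Incubated 1 h at ambient temperature with shaking, then 2 h at 37 °C. Decanal substrate added and luminescence read at once. Triplicates; repeated on ≥2 occasions.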

[2] = test system: Yersinia pseudotuberculosis; experiment: Effect on T3S in Yersinia pseudotuberculosis 3 pIB29 assessed as inhibition of light emission at 20 uM by luciferase reporter gene assay; outline: as §1
[3] = test system: Yersinia pseudotuberculosis; experiment: Effect on T3S in Yersinia pseudotuberculosis 3 pIB29 assessed as inhibition of light emission at 100 uM by luciferase reporter gene assay; outline: as §1
[4] = test system: Yersinia pseudotuberculosis; experiment: Effect on T3S in Yersinia pseudotuberculosis 3 pIB29 assessed as inhibition of light emission at 50 uM by luciferase reporter gene assay; outline: as §1
[5] = test system: Yersinia pseudotuberculosis; experiment: Effect on T3S in Yersinia pseudotuberculosis 3 pIB29 assessed as inhibition of light emission at 5 uM by luciferase reporter gene assay; outline: as §1
[6] = test system: Yersinia pseudotuberculosis; experiment: Effect on T3S in Yersinia pseudotuberculosis 3 pIB29 assessed as inhibition of light emission at 0.5 uM by luciferase reporter gene assay; outline: as §1
[7] = test system: Yersinia pseudotuberculosis; experiment: Effect on T3S in Yersinia pseudotuberculosis 3 pIB29 assessed as inhibition of light emission at 1 uM by luciferase reporter gene assay; outline: as §1
[8] = test system: Yersinia pseudotuberculosis; experiment: Effect on T3S in Yersinia pseudotuberculosis 3 pIB29 assessed as inhibition of light emission at 2 uM by luciferase reporter gene assay; outline: as §1

O=C(Nc1ccc(Cl)cc1)c1cc(F)cc(F)c1
Activity [1]: inactive | Activity [2]: inactive | Activity [3]: inactive | Activity [4]: inactive

O=C(Nc1ccc(SC(F)(F)F)cc1)c1c(O)c(Cl)cc(Cl)c1Cl
inhibition [5]: 54% | inhibition [1]: 58% | inhibition [6]: 11% | inhibition [7]: 4% | inhibition [2]: 68% | inhibition [3]: 100% | inhibition [4]: 100% | inhibition [8]: 18%

CC(=O)Oc1ccc(I)cc1C(=O)Nc1ccc(Cl)cc1
inhibition [5]: 99% | inhibition [1]: 99% | inhibition [6]: 58% | inhibition [7]: 73% | inhibition [2]: 100% | inhibition [3]: 100% | inhibition [4]: 100% | inhibition [8]: 92%

Cc1cc(C)cc(NC(=O)c2c(O)c(Cl)cc(Cl)c2Cl)c1
inhibition [1]: 21% | inhibition [2]: 24% | inhibition [3]: 52% | inhibition [4]: 46%

CC(=O)Oc1c(Cl)cc(Cl)c(Cl)c1C(=O)Nc1ccc(C(C)(C)C)cc1
inhibition [1]: 4% | inhibition [2]: 7% | inhibition [3]: 12% | inhibition [4]: 19%

COc1cc(Cl)c(C)cc1NC(=O)c1cc(C)ccc1O
Activity [1]: inactive | Activity [2]: inactive | inhibition [3]: -1% | inhibition [4]: 16%

O=C(Nc1ccc(Cl)cc1)c1ccccc1O
inhibition [1]: 14% | inhibition [2]: 64% | inhibition [3]: 100% | inhibition [4]: 99%

O=C(Nc1ccc(Br)cc1)c1cc(I)ccc1O
inhibition [5]: 68% | inhibition [1]: 71% | inhibition [6]: 20% | inhibition [7]: 49% | inhibition [2]: 67% | inhibition [3]: 60% | inhibition [4]: 62% | inhibition [8]: 68%

CC(=O)Oc1c(I)cc(I)cc1C(=O)Nc1ccc(SC(F)(F)F)cc1
inhibition [5]: 60% | inhibition [1]: 72% | inhibition [6]: 11% | inhibition [7]: 11% | inhibition [2]: 71% | inhibition [3]: 75% | inhibition [4]: 71% | inhibition [8]: 19%

CC(=O)Oc1c(Cl)cc(Cl)c(Cl)c1C(=O)Nc1ccc(SC(F)(F)F)cc1
inhibition [5]: 47% | inhibition [1]: 67% | inhibition [6]: 5% | inhibition [7]: 15% | inhibition [2]: 95% | inhibition [3]: 92% | inhibition [4]: 89% | inhibition [8]: 42%

O=C(Nc1ccc(SC(F)(F)F)cc1)c1cc(I)ccc1O
inhibition [5]: 55% | inhibition [1]: 57% | inhibition [6]: 17% | inhibition [7]: 53% | inhibition [2]: 57% | inhibition [3]: 51% | inhibition [4]: 49% | inhibition [8]: 53%

O=C(Nc1ccc(F)cc1)c1cc(I)cc(I)c1O
inhibition [5]: 26% | inhibition [1]: 62% | inhibition [6]: 5% | inhibition [7]: 3% | inhibition [2]: 78% | inhibition [3]: 100% | inhibition [4]: 99% | inhibition [8]: 6%

CC(=O)Oc1ccc(I)cc1C(=O)Nc1ccc(SC(F)(F)F)cc1
inhibition [5]: 56% | inhibition [1]: 58% | inhibition [6]: 17% | inhibition [7]: 52% | inhibition [2]: 74% | inhibition [3]: 100% | inhibition [4]: 99% | inhibition [8]: 80%

COc1cc(Cl)c(C)cc1NC(=O)c1cc(C)ccc1OC(C)=O
Activity [1]: inactive | Activity [2]: inactive | inhibition [4]: -2%

CC(=O)Oc1c(C(=O)Nc2ccc(SC(F)(F)F)cc2)cc2cc(Br)ccc2c1Br
inhibition [1]: 9% | inhibition [2]: 10% | inhibition [3]: -3% | inhibition [4]: 4%

CC(=O)Oc1c(I)cc(I)cc1C(=O)Nc1ccccc1
inhibition [1]: 30% | inhibition [2]: 48% | inhibition [3]: 94% | inhibition [4]: 75%

CC(C)(C)c1ccc(NC(=O)c2cc(F)ccc2O)cc1
inhibition [1]: 13% | inhibition [2]: 12% | inhibition [3]: 8% | inhibition [4]: 13%

O=C(Nc1ccccc1)c1cc(I)cc(I)c1O
inhibition [1]: 32% | inhibition [2]: 51% | inhibition [3]: 99% | inhibition [4]: 87%

CC(=O)Oc1ccc(I)cc1C(=O)Nc1ccc(Br)cc1
inhibition [5]: 100% | inhibition [1]: 98% | inhibition [6]: 54% | inhibition [7]: 71% | inhibition [2]: 100% | inhibition [3]: 100% | inhibition [4]: 100% | inhibition [8]: 94%

COc1cc(Cl)c(C)cc1NC(=O)c1cccc(C(C)C)c1O
inhibition [1]: 23% | inhibition [2]: 25% | inhibition [3]: 5% | inhibition [4]: 19%

CC(=O)Oc1ccc(Br)cc1C(=O)Nc1cc(C(C)(C)C)cc(C(C)(C)C)c1
Activity [1]: inactive | Activity [2]: inactive | inhibition [3]: 0% | inhibition [4]: 15%

COc1cc(Cl)c(C)cc1NC(=O)c1cccc(C(C)C)c1OC(C)=O
inhibition [1]: 10% | inhibition [2]: 8% | inhibition [3]: -1% | inhibition [4]: 4%

O=C(Nc1ccc(SC(F)(F)F)cc1)c1cc2cc(Br)ccc2c(Br)c1O
inhibition [1]: 41% | inhibition [2]: 55% | inhibition [3]: 63% | inhibition [4]: 63%

Cc1ccc(C(=O)Nc2ccccc2F)c(O)c1
inhibition [1]: 23% | inhibition [2]: 21% | inhibition [3]: 34% | inhibition [4]: 35%

CC(=O)Oc1c(I)cc(I)cc1C(=O)Nc1ccc(C(C)(C)C)cc1
inhibition [1]: 17% | inhibition [2]: 20% | inhibition [3]: 2% | inhibition [4]: 17%

CC(=O)Oc1c(I)cc(I)cc1C(=O)Nc1ccc(Cl)cc1
inhibition [5]: 54% | inhibition [1]: 76% | inhibition [6]: 3% | inhibition [7]: 7% | inhibition [2]: 98% | inhibition [3]: 99% | inhibition [4]: 99% | inhibition [8]: 17%

CCCCCCCc1ccc(NC(=O)c2cc(I)cc(I)c2OC(C)=O)cc1
inhibition [1]: 19% | inhibition [2]: 19% | inhibition [3]: 5% | inhibition [4]: 17%

CC(=O)Oc1ccccc1C(=O)Nc1ccc(Cl)cc1
inhibition [1]: 23% | inhibition [2]: 44% | inhibition [3]: 99% | inhibition [4]: 92%

CC(=O)Oc1c(I)cc(I)cc1C(=O)Nc1cc(Cl)ccc1F
inhibition [5]: 9% | inhibition [1]: 34% | inhibition [6]: 6% | inhibition [7]: 1% | inhibition [2]: 58% | inhibition [3]: 95% | inhibition [4]: 89% | inhibition [8]: 1%

CC(=O)Oc1c(Br)cc(Br)cc1C(=O)Nc1ccccc1F
inhibition [1]: 6% | inhibition [2]: 15% | inhibition [3]: 83% | inhibition [4]: 61%

CC(C)(C)c1ccc(NC(=O)c2cc(I)cc(I)c2O)cc1
inhibition [1]: 33% | inhibition [2]: 40% | inhibition [3]: 42% | inhibition [4]: 41%

CC(C)(C)c1ccc(NC(=O)c2c(O)c(Cl)cc(Cl)c2Cl)cc1
inhibition [1]: 27% | inhibition [2]: 28% | inhibition [3]: 34% | inhibition [4]: 23%

CC(=O)Oc1cc(C)ccc1C(=O)Nc1ccccc1F
inhibition [1]: 0% | inhibition [2]: 8% | inhibition [3]: 95% | inhibition [4]: 53%

CC(=O)Oc1c(Cl)cc(Cl)c(Cl)c1C(=O)Nc1ccccc1
Activity [1]: inactive | Activity [2]: inactive | inhibition [3]: 10% | inhibition [4]: 12%

CC(=O)Oc1c(I)cc(I)cc1C(=O)Nc1ccc(Br)cc1
inhibition [5]: 38% | inhibition [1]: 69% | inhibition [6]: 11% | inhibition [7]: 8% | inhibition [2]: 86% | inhibition [3]: 95% | inhibition [4]: 94% | inhibition [8]: 7%

CC(=O)Oc1ccc(Cl)cc1C(=O)Nc1ccc(Cl)c(C)c1
inhibition [5]: 91% | inhibition [1]: 99% | inhibition [6]: 15% | inhibition [7]: 50% | inhibition [2]: 100% | inhibition [3]: 100% | inhibition [4]: 100% | inhibition [8]: 62%

COc1cc(Cl)c(C)cc1NC(=O)c1cc(I)cc(I)c1OC(C)=O
inhibition [1]: 11% | inhibition [2]: 19% | inhibition [3]: 50% | inhibition [4]: 35%

CCCCCCCc1ccc(NC(=O)c2cc(I)cc(I)c2O)cc1
inhibition [1]: 30% | inhibition [2]: 27% | inhibition [3]: 3% | inhibition [4]: 22%

COc1cc(Cl)c(C)cc1NC(=O)c1cc(I)cc(I)c1O
inhibition [1]: 35% | inhibition [2]: 55% | inhibition [3]: 67% | inhibition [4]: 57%

CC(C)(C)c1cc(NC(=O)c2cc(Br)ccc2O)cc(C(C)(C)C)c1
inhibition [1]: 12% | inhibition [2]: 9% | inhibition [3]: 0% | inhibition [4]: -4%

CC(=O)Oc1c(Cl)cc(Cl)c(Cl)c1C(=O)Nc1ccc(F)cc1
inhibition [1]: 19% | inhibition [2]: 23% | inhibition [3]: 54% | inhibition [4]: 32%

CC(=O)Oc1c(Cl)cc(Cl)c(Cl)c1C(=O)Nc1cc(C)cc(C)c1
inhibition [1]: 6% | inhibition [2]: 6% | inhibition [3]: 20% | inhibition [4]: 5%

O=C(Nc1ccc(F)cc1)c1c(O)c(Cl)cc(Cl)c1Cl
inhibition [1]: 19% | inhibition [2]: 19% | inhibition [3]: 45% | inhibition [4]: 32%

O=C(Nc1ccccc1)c1c(O)c(Cl)cc(Cl)c1Cl
inhibition [1]: 22% | inhibition [2]: 21% | inhibition [3]: 31% | inhibition [4]: 23%

O=C(Nc1ccccc1F)c1cc(Br)cc(Br)c1O
inhibition [1]: 14% | inhibition [2]: 29% | inhibition [3]: 78% | inhibition [4]: 64%

CC(=O)Oc1ccc(F)cc1C(=O)Nc1ccc(C(C)(C)C)cc1
inhibition [1]: 37% | inhibition [2]: 37% | inhibition [3]: 22% | inhibition [4]: 22%
